From PubChem
In the library only some 4.9% were active in any assay of this set; here they are far more common.
APP 5'UTR act = activates APP 5'UTR luciferase reporter | SH-SY5Y APP 5'UTR luciferase reporter, luminescence; zero percent = DMSO vehicle wells | activation, % at 2 µM | 1% of 190,000 active | AID 1276;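 active = activation above a set limit, based on mean plus 3 SD of controls, cut at about 140% in these data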
STAT3 act = activators of IL-6 induced STAT3 signaling | AID 871 | activation (% of control), % at 5.6 µM | 0.91% of 190,000 active | U3A cells, IL-6 STAT3-luciferase reporter, luminescence; 100% = signal with IL-6 EC80 alone;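 active = activation above the screen-wide mean of compound activation plus 3 SD, cut at about 130% in these data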;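 note: 0% = background luminescence of wells with medium and substrate only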
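Test system: Human STAT1-deficient U3A cells with stable STAT3-luciferase reporter | Also added: Interleukin-6, 33 ng/mL | Timing: Compound pre-incubation 1 h before IL-6, then 6 h stimulation at 37 °C | Technique: Luciferase reporter luminescence | Read-out: Percent of IL-6-only median luminescence | Benchmarks: IL-6-only wells as 100% reference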
STAT1 blocker = reduces IFN-gamma driven STAT1 reporter signal; NIH 3T3 STAT1-luciferase reporter, luminescence; inhibition, % at 5.5 µM; 0.35% of 200,000 active;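 active = inhibition above a set limit, the mean inhibition across all tested compounds plus 3 SD, cut at about 34% in these data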;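 note: 0% = IFN-gamma with DMSO and 100% = IFN-gamma with 300 µM nifuroxazide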
NF-kB expr up = NF-kB expression increase, human neuronal cells. NF-kB reporter expression; stronger effect = higher value. 1.6% of 190,000 active. AID 1239. fold change at 12.5 µM; in the data active = fold change above about 3.3
STAT3 inh = inhibitors of IL-6 induced STAT3 signaling; U3A cells, IL-6 STAT3-luciferase reporter, luminescence; host cell line lacks STAT1; inhibition, % at 5.5 µM; 0.89% of 190,000 active;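 active = inhibition above the mean inhibition across all screened compounds plus 3 SD, cut at about 44% in these data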;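 note: 0% = DMSO only wells and 100% = 100 µM nifuroxazide control wells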
STAT1 activator = STAT1 signaling activation; NIH 3T3 STAT1-luciferase reporter, IFN-gamma, luminescence; 100% = IFN-gamma alone, no compound; activation (% of control), % at 5.5 µM; 2.6% of 200,000 active;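 active = activation above the screen-wide mean activation plus 3 SD, cut at about 130% in these data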;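 note: raw ratio to IFN-gamma control signal so 100% means no change and 0% no light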
The depositor's hits bear a star; / = no result given.

SMILES	APP 5'UTR act	STAT3 act	STAT1 blocker	NF-kB expr up	STAT3 inh	STAT1 activator
O=C(Nc1ccc(Br)cn1)c1cccc2c1-c1ccccc1C2=O	-23	95	-7	0.67	14	104
O=[N+]([O-])c1cc2c(cc1/C=N/NS(=O)(=O)c1ccc(Br)cc1)OCO2	7	96	2	1	8	98
CC(C)CCNC(=O)CCCCn1c(=O)[nH]c2ccsc2c1=O	-21	102	6	1.1	0	92
O=C(CSc1nnc(NC2CCCCC2)s1)Nc1ccc2c(c1)C(=O)c1ccccc1C2=O	86	101	-44	1.2	6	139*
Oc1ccc(Br)cc1-c1cc(-c2ccc(Cl)cc2)n[nH]1	4	132	2	1.2	-33	98
COCC(=O)N(c1ccccc1)C(C)C(=O)OC (configuration not stated)	6	98	2	1.1	4	97
COc1ccccc1/C=N/Nc1nncc2ccccc12	37	97	-55	1.7	3	150*
NS(=O)(=O)c1ccc2nc(NC(=O)c3ccc(Br)o3)sc2c1	1	94	-32	1.8	12	129*
N#C/C(=N\Nc1ccc(F)cc1)C(=N)N1CCCCCC1	185*	85	-55	7.7*	20	150*
Cc1ccc(C)c(-c2nc3cc(N)ccc3o2)c1	-22	90	-13	1.1	16	114
Cc1ccc(Nc2nc(-c3ccc(O)c(O)c3)cs2)nc1	-6	85	-42	9.4*	21	136*
C=CCNC(=S)NS(=O)(=O)c1cccs1	-1	99	6	0.62	10	95
O=C(c1ccccc1C(=O)N(c1ccccc1)c1ccccc1)N1CCCCC1	10	95	0	1.3	14	100
COc1ccc(Br)cc1S(=O)(=O)NCCCN1CCOCC1	-12	95	5	0.9	12	95
O=C(/C=C/c1cccs1)N1CCc2ccccc21	187*	77	-38	8.1*	30	134*
Cc1nc(C)c(-c2csc(Nc3cccc(O)c3)n2)s1	166*	88	6	4.3*	16	95
COCCCN(C(C)=O)c1nc(-c2ccccc2)cs1	10	93	-42	1.6	13	138*
COC(=O)c1ccccc1NC(=O)CSc1nnc(-c2cccnc2)n1N	-8	110	5	0.81	-2	95
COc1ccc(NC(=O)c2ccccn2)cc1	80	34	27	3.3*	77*	84
Oc1cc(NCc2cccnc2)ccc1-c1nc2ccccc2o1	155*	96	-37	2.5	10	134*
O=c1[nH]c(CSc2ccccn2)nc2ccccc12	123	90	-39	2.9	15	135*
COc1ccc(CC(NC(C)=O)C(=O)NC2CCN(c3nnnn3-c3ccccc3)CC2)cc1OC (configuration not stated)	12	100	-1	1.3	6	101
Nc1ncc(-n2cncn2)c(-c2ccc(Cl)cc2)n1	19	108	0	1.4	-2	99
O=C(NCCc1ccc(F)cc1)c1ccc([N+](=O)[O-])cc1	96	92	-40	2.2	17	137*
COc1nc(C)ccc1-c1noc(-c2ccncc2)n1	-8	107	-33	1.8	-4	131*
SMILES	APP 5'UTR act	STAT3 act	STAT1 blocker	NF-kB expr up	STAT3 inh	STAT1 activator
Cn1c(SCCCC(=O)c2ccc(F)cc2)nnc1-c1ccncc1	22	98	-3	0.85	6	103
O=C(Nc1ccc2c(c1)OCCO2)c1cccnc1	27	92	-30	1.5	14	129*
Cn1nc(C(=O)NCc2cccs2)c2ccccc2c1=O	-10	94	13	0.93	7	88
O=C(NC1CCCCC1)C1Cc2ccccc2CN1S(=O)(=O)c1ccc(F)cc1 (configuration not stated)	8	107	-1	0.84	-7	101
Cn1c(C(=O)NCc2ccc3c(c2)OCO3)cc2sccc21	4	95	-5	1.4	9	104
O=C(O)c1cc(N2C(=O)C3C4C=CC(C4)C3C2=O)ccc1N1CCOCC1 (configuration not stated)	-10	95	1	1.4	8	98
O=C(Nc1ccc2c(c1)CCC2)c1cnccn1	105	91	-46	2.6	10	143*
CCOC(=O)Cc1cc(=O)n2[nH]cc(-c3ccc(Cl)cc3)c2n1	-14	101	-3	1.1	2	100
c1ccc(CCNc2ncnc3c2cnn3-c2ccccc2)cc1	135	98	-43	6.5*	7	140*
Cc1ccc(S(=O)(=O)Nc2ccc(-c3cn4ccc(C)cc4n3)cc2)cc1	0	87	-6	1.2	17	105
Cc1ccc(C(=O)N/N=C/C2=Cc3ccccc3OC2C)cc1 (configuration not stated)	36	112	1	1.1	-10	99
Cc1cccc(-n2ncc3c(N4CCCc5ccccc54)ncnc32)c1	46	99	-44	2.8	-2	141*
Cc1ccc(-c2cnn(-c3cccc(C(F)(F)F)c3)c2N)cc1	134	100	-42	2.4	8	138*
Cc1c(C(=O)Nc2ccncc2)oc2ccccc12	27	81	-9	1	26	109
CC(=O)N1CCC(=NNc2nc3ccccc3s2)CC1	108	116	-39	2.1	-12	136*
CCS(=O)(=O)Nc1ccc(C2=NN(C(=O)c3ccco3)C(c3cccc(F)c3)C2)cc1 (configuration not stated)	-2	90	63*	0.93	17	41
C/C(CC(=O)Nc1cc(C)cc(C)c1)=N\NC(=O)c1ccccn1	107	91	-11	1.3	9	111
O=C(OCc1nnc(-c2ccccc2)o1)C1CC(=O)N(Cc2ccco2)C1 (configuration not stated)	-6	98	5	1.2	8	97
C=CCn1c(COc2cccc(C)c2)nnc1SCn1nnc2ccccc2c1=O	6	95	7	1	10	94
CCOc1ccc(-c2n[nH]c(C(=O)NN)c2C)cc1	14	100	-32	0.96	1	129*
Cc1ccc(N/C=C(/C#N)c2ccsc2)cc1	64	105	-44	2.3	-6	134*
CC(=O)c1cnc(Nc2cccc(C)c2)s1	58	92	-36	2.4	17	134*
O=C(Nc1cc2nn(-c3ccccc3)nc2cc1Cl)c1ccco1	25	145*	-36	1.7	-43	133*
